Data: ChEMBL document CHEMBL1649428, “An ABC transporter of Streptococcus pneumoniae involved in susceptibility to vancoresmycin and bacitracin” (2009)
≈ marks a conversion by molar mass, not a printed value. Bridge positions count the residues as written; N and C are the ends. Square brackets hold non-standard residues; d marks the D form. Peptide text beside a SMILES is read from it. * marks the point of attachment. Ileψ(thiazoline)Cys = CC[C@H](C)[C@H](N)C1=N[C@H](C(=O)*)CS1; dOrn = NCCC[C@@H](N)C(=O)O

How the values were obtained:
Type in all cases: functional
[1] = tested on: Streptococcus pneumoniae; assay: Antimicrobial activity against Streptococcus pneumoniae R6 by agar dilution method
Outline: (§1)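 Agar dilution MIC against the strain. Vancoresmycin was tested at 0.3 to 0.8 μg/ml in 0.05 μg/ml steps, diluted from a 0.5 mg/ml methanol stock kept at −20°C. Bacitracin was tested at 0.5 to 6 μg/ml in 0.2 μg/ml steps. Pneumococci are routinely grown at 37°C. MIC is the mean of three independent experiments.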

[2] = tested on: Streptococcus pneumoniae; assay: Antimicrobial activity against copY and cyl deficient Streptococcus pneumoniae VarE mutant by agar dilution method
[3] = tested on: Streptococcus pneumoniae; assay: Antimicrobial activity against copY and cyl deficient Streptococcus pneumoniae VarA mutant by agar dilution method
[4] = tested on: Streptococcus pneumoniae; assay: Antimicrobial activity against copY and cyl deficient Streptococcus pneumoniae VarF mutant by agar dilution method
[5] = tested on: Streptococcus pneumoniae; assay: Antimicrobial activity against Streptococcus pneumoniae VarG transformed with spr0813 C1744T mutant gene by agar dilution method; outline: as §1
[6] = tested on: Streptococcus pneumoniae; assay: Antimicrobial activity against Streptococcus pneumoniae R6 transformed with DNA containing spr0813 C1744T mutant gene selected after drug exposure by agar dilution method; outline: as §1
[7] = tested on: Streptococcus pneumoniae; assay: Antimicrobial activity against Streptococcus pneumoniae R6 transformed with DNA containing spr0813 C1744T::aphIII mutant gene selected after kanamycin exposure by agar dilution method; outline: as §1
[8] = tested on: Streptococcus pneumoniae; assay: Antimicrobial activity against kanamycin-resistant and spr0811-spr0813::aphIII deficient Streptococcus pneumoniae R6 by agar dilution method; outline: as §1
[9] = tested on: Streptococcus pneumoniae; assay: Antimicrobial activity against kanamycin-resistant and spr0811-spr0813::aphIII deficient Streptococcus pneumoniae VarG by agar dilution method; outline: as §1
[10] = tested on: Streptococcus pneumoniae; assay: Antimicrobial activity against Streptococcus pneumoniae R6 transformed with DNA containing spr0813 C1744T mutant gene selected after vancoresmycin exposure by agar dilution method; outline: as §1

Row | SMILES | MIC [1] | MIC [2] | MIC [3] | MIC [4] | MIC [5] | MIC [6] | MIC [7] | MIC [8] | MIC [9] | MIC [10]
1 | C/C(=C\CC(O)CC(O)CCC(C)C(O)C(C)C(O)CCCC(O)C(C)C(O)/C(C)=C/C(C)C(=O)/C(C)=C/C(O)C(O)CC(O)CC(OC1OC(C)C(O)C(N)C1O)C(C)CCC(O)CC(O)CCC(C)C(O)C(C)C(O)C(C)C)C(=O)C1=C(O)/C(=C/C(C)C)N(C)C1=O (centres undefined) [VANCORESMYCIN] | 0.4 µg/mL (≈ 0.298 µM) | 0.7 µg/mL (≈ 0.521 µM) | 0.7 µg/mL (≈ 0.521 µM) | 0.65 µg/mL (≈ 0.484 µM) | 0.5 µg/mL (≈ 0.372 µM) | 0.5 µg/mL (≈ 0.372 µM) | 0.5 µg/mL (≈ 0.372 µM) | 0.4 µg/mL (≈ 0.298 µM) | 0.4 µg/mL (≈ 0.298 µM) | –
2 | CC[C@H](C)[C@H](N)C1=N[C@H](C(=O)N[C@@H](CC(C)C)C(=O)N[C@H](CCC(=O)O)C(=O)N[C@H](C(=O)N[C@H]2CCCCNC(=O)[C@H](CC(N)=O)NC(=O)[C@@H](CC(=O)O)NC(=O)[C@H](Cc3cnc[nH]3)NC(=O)[C@@H](Cc3ccccc3)NC(=O)[C@H]([C@@H](C)CC)NC(=O)[C@@H](CCCN)NC2=O)[C@@H](C)CC)CS1 [BACITRACIN] ({Ileψ(thiazoline)Cys}-L[dE]IK[dOrn]I[dF]H[dD]N; lactam 4-C) | 4.8 µg/mL (≈ 3.37 µM) | 5.2 µg/mL (≈ 3.65 µM) | 5.2 µg/mL (≈ 3.65 µM) | 5.2 µg/mL (≈ 3.65 µM) | 1 µg/mL (≈ 0.703 µM) | 1 µg/mL (≈ 0.703 µM) | 1 µg/mL (≈ 0.703 µM) | 1 µg/mL (≈ 0.703 µM) | 1 µg/mL (≈ 0.703 µM) | 1 µg/mL (≈ 0.703 µM)
